The text below walks through data of ChEMBL document CHEMBL1148178, “Dicranin, an antimicrobial and 15-lipoxygenase inhibitor from the moss Dicranum scoparium” (1993).

What is called inhibition is how much of the control response was suppressed. Higher therefore signals a strong effect.

Calls of active or inactive are those of the source. The rule behind the calls is not given here.

One assay has as its system Escherichia coli. Description: Antibacterial activity against Escherichia coli B74-1 after 24 hrs by disk diffusion assay. The assay is classed as functional, organism-based. An outline of the steps: (§1)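 Sterile 6 mm filter-paper disc bearing sample set in the centre of a Petri dish of 15 ml plate count agar. Overlaid with 3 ml soft nutrient agar (nutrient broth + 0.7% agar) seeded with 1% of a 16–18 h culture of the test strain. Read-out is the diameter of the growth-free zone around the disc.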
In general terms: Agar diffusion results depend on both activity and mobility in agar.

The test system of a further assay is Bacillus subtilis. Description: Antibacterial activity against Bacillus subtilis NCIB 3610 after 24 hrs by disk diffusion assay. Type of assay: functional, organism-based. The procedure, abridged: as §1
For another assay, the system named is Salmonella typhimurium. Description: Antibacterial activity against Salmonella Typhimurium NCIB 10248 after 24 hrs by disk diffusion assay. Type of assay: functional, organism-based. Particulars: Salmonella enterica subsp. enterica serovar Typhimurium. An outline of the steps:
as §1

Another assay relates to Pseudomonas aeruginosa. Description: Antibacterial activity against Pseudomonas aeruginosa ATCC 10145 after 24 hrs by disk diffusion assay. The assay is classed as functional, organism-based. The procedure, abridged:
as §1

Another assay deals with Pseudomonas putida. Description: Antibacterial activity against Pseudomonas putida T-AQ 18/YF18 after 24 hrs by disk diffusion assay. The assay is classed as functional, organism-based. An outline of the steps:
as §1

Assay [1] relates to Geobacillus stearothermophilus. Description: Antibacterial activity against Bacillus stearothermophilus NCA 1518 after 24 hrs by disk diffusion assay. The assay is classed as functional, organism-based. The procedure, abridged: as §1
The next assay deals with Bacillus cereus. As to the kind of experiment: Antibacterial activity against Bacillus cereus NCIB 3329 after 24 hrs by disk diffusion assay. The assay is classed as functional, organism-based. An outline of the steps: as §1
In the next assay the test system is Enterococcus faecalis. As to the kind of experiment: Antibacterial activity against Streptococcus faecalis NCIB 775 after 24 hrs by disk diffusion assay. Type of assay: functional, organism-based. The procedure, abridged: as §1
The test system of a further assay is Staphylococcus aureus. As to the kind of experiment: Antibacterial activity against Staphylococcus aureus T-AQ 49/YF29 after 24 hrs by disk diffusion assay. Type of assay: functional, organism-based. The procedure, abridged:
as §1

The next assay concerns Glycine max. Description: Inhibition of soybean 15-LOX at 4 uM. An outline of the steps:
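15-lipoxygenase assay run by a literature method with arachidonic acid (40 μM) as substrate.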

As to `CC/C=C\C/C=C\C/C=C\C/C=C\CCCCC(=O)O`, the outcome (in the assay on Escherichia coli; in the assay on Bacillus subtilis; with Salmonella typhimurium; with Pseudomonas aeruginosa; in the assay with Pseudomonas putida; in [1]) was Active. Besides, the outcome with Bacillus cereus, in the assay on Enterococcus faecalis and in the assay on Staphylococcus aureus was Active.
`CCCCCC#CCC#CCC#CCC#CCCCC(=O)O` yielded an inhibition in the assay on Glycine max of 95%.
